# Experimental data reported in ChEMBL document CHEMBL1132631, “Comparison of four 64Cu-labeled somatostatin analogues in vitro and in a tumor-bearing rat model: evaluation of new derivatives for positron emission tomography imaging and targeted radiotherapy” (J Med Chem, 1999).
# Experiments:
# Rattus norvegicus [1] = organism: Rattus norvegicus; test: The pancreatic uptake of [64Cu]-TETA-Y3-TATE in somatostatin-rich (ID/g) tissues by a co-injection of compound at 1 h
# Rattus norvegicus [2] = organism: Rattus norvegicus; test: The percent block of uptake of [64Cu]-TETA-Y3-TATE in somatostatin-rich tissues by a co-injection of compound; format: functional
# Outline: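 In CA20948 tumor-bearing Lewis rats, [⁶⁴Cu]TETA-Y3-TATE (5.4 μCi, 5 ng) was given i.v. by tail vein, either alone or co-injected with 150 μg of unlabeled competing peptide. All groups were killed at 1 h. Tissues were excised, weighed and γ-counted, with decay correction, to give %ID/g.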
smiles,measurement,setting,value
C[C@H](O)[C@H](NC(=O)[C@H]1CSSC[C@H](NC(=O)[C@H](N)Cc2ccccc2)C(=O)N[C@@H](Cc2ccc(O)cc2)C(=O)N[C@@H](Cc2c[nH]c3ccccc23)C(=O)N[C@@H](CCCCN)C(=O)N[C@H]([C@H](C)O)C(=O)N1)C(=O)O,Uptake,Rattus norvegicus [1],0.15 %ID/g
same,Block,Rattus norvegicus [2],> 90%
